The values that follow come from ChEMBL document CHEMBL1124185, “Studies on some derivatives of oxamniquine” (1988).

Type in all cases: functional
Assay [1] relates to Schistosoma mansoni. Briefly: Percent [3H]uridine incorporation relative to control at 50 ug/mL against hycanthone-sensitive schistosomes (% worms surviving in culture). Put shortly: (§1)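 Hycanthone-sensitive Schistosoma mansoni worms exposed to compound in vitro. [3H]uridine incorporation into the worms was measured and expressed relative to untreated controls. Worm survival in culture was scored in parallel.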

In assay [2] the test system is Schistosoma mansoni. Briefly: Percent [3H]uridine incorporation relative to controls for a dose of 100 ug/mL against hycanthone-resistant schistosomes.
Assay [3] concerns Schistosoma mansoni. Briefly: Percent [3H]-uridine incorporation relative to controls for a dose of 100 ug/mL against hycanthone-sensitive schistosomes (% warms surviving in culture). Put shortly:
as §1

Assay [4] relates to Schistosoma mansoni. Briefly: Percent [3H]uridine incorporation relative to controls for a dose of 50 ug/mL against hycanthone-resistant schistosomes.
The test system of assay [5] is Schistosoma mansoni. Put plainly: Percent [3H]uridine incorporation relative to controls for a dose of 75 ug/mL against hycanthone-resistant schistosomes.
The subject of assay [6] is Schistosoma mansoni. Briefly: Percent [3H]uridine incorporation relative to controls for a dose of 100 ug/mL against hycanthone-sensitive schistosomes.(% warms surviving in culture). A digest of the protocol: as §1
The mark [7] stands for this setting: in the assay text read “at 75 ug/mL” for “at 50 ug/mL”.

As for `CNC(=O)OCc1cc2c(cc1[N+](=O)[O-])NC(CNC(C)C)CC2` (stereo not drawn), the Incorporation with Schistosoma mansoni [1] came out at 22%; in the assay on Schistosoma mansoni [2] it was 100%; with Schistosoma mansoni [3] it was 21%; in the assay on Schistosoma mansoni [4], 100%.

On to `CC(C)NCC1CCc2cc(CO)c([N+](=O)[O-])cc2N1` (stereo not drawn) [OXAMNIQUINE], for which the Incorporation in the assay on Schistosoma mansoni [1] came out at 14%; with Schistosoma mansoni [4], 97%.

With `COc1ccc(S(=O)(=O)N/N=C/c2cc3c(cc2[N+](=O)[O-])NC(CNC(C)C)CC3)cc1` (stereo not drawn), the Incorporation in the assay with Schistosoma mansoni [1] (setting [7]) was found to be 53%; with Schistosoma mansoni [5], 106%.

Take `Cc1ccc(S(=O)(=O)N/N=C/c2cc3c(cc2[N+](=O)[O-])NC(CNC(C)C)CC3)cc1` (stereo not drawn): the Incorporation stood at 60% with Schistosoma mansoni [1], 100% in the assay with Schistosoma mansoni [2], 32% with Schistosoma mansoni [6] and 102% in the assay with Schistosoma mansoni [4].

As to `Cc1cc(C)c(S(=O)(=O)N/N=C/c2cc3c(cc2[N+](=O)[O-])NC(CNC(C)C)CC3)c(C)c1` (stereo not drawn), the Incorporation in the assay on Schistosoma mansoni [1] amounted to 24%; with Schistosoma mansoni [2], 100%; with Schistosoma mansoni [6], 20%; in the assay on Schistosoma mansoni [4], 100%.

Regarding `CC(C)NCC1CCc2cc(/C=N/NS(=O)(=O)c3ccc([N+](=O)[O-])cc3)c([N+](=O)[O-])cc2N1` (stereo not drawn), the Incorporation was found to be 49% in the assay with Schistosoma mansoni [1] (setting [7]) and 96% with Schistosoma mansoni [5].
